Bioassay records from PubChem BioAssay.
MC4R barr agon: MC4R agonists recruiting beta-arrestin, primary screen, cell-based, luminescence, agonist arm of biased-ligand search | activation, % at 8.9 µM | 360,000 tested, 0.98% active | Melanocortin receptor 4 (Homo sapiens), P32245 | U2OS MC4R beta-arrestin complementation; percent of melanotan II response, DMSO zero;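 active means activation above a per-plate cutoff, the mean activation of sample wells on that plate plus 3 SD, cut at about 8% in these data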
Target sequence (P32245 whole entry, looked up): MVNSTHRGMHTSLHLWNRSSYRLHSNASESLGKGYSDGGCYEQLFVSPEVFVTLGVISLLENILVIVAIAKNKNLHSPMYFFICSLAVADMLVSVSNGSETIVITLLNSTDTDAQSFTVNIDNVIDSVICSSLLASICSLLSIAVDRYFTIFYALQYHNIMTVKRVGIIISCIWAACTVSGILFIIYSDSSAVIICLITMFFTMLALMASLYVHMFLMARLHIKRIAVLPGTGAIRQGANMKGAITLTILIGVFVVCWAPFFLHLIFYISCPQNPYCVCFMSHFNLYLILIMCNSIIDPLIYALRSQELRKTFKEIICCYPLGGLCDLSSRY
HTR2A ag: mouse Htr2a agonists via beta-arrestin recruitment, primary screen, cell-based, luminescence; CHO-K1 mHTR2A beta-arrestin complementation; percent of 30 µM serotonin response; activation, % at 7.6 µM; 5-hydroxytryptamine receptor 2A (Mus musculus), P35363; 360,000 tested, 0.66% active;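 active means activation above a run cutoff, the mean activation of all tested compounds plus 3 SD, cut at about 14% in these data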;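 further: 0% = plate median of compound wells and 100% = 30 µM serotonin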
MC4R antag cAMP: MC4R antagonists of cAMP signaling, primary screen, cell-based, TR-FRET, antagonist arm of biased-ligand search; Melanocortin receptor 4 (Homo sapiens), P32245; MC4R-expressing cells, MTII-stimulated cAMP, LANCE TR-FRET; inhibition, % at 6.5 µM; 360,000 tested, 0.48% active; AID 540295, 2011;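 active means inhibition above its plate's cutoff, the mean of tested wells on that plate plus 3 SD, cut at about 29% in these data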;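 further: 0% = Melanotan II alone and 100% = Melanotan II plus saturating MCL0020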
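Material: U2OS-MC4R stable cell line | Reagent: Melanotan II challenge after compound preincubation | Doses: One concentration, 6.5 µM nominal | Incubation: 30-min compound preincubation, 1-h Melanotan II challenge, 1-h detection, room temperature | Signal: TR-FRET cAMP assay | Replicates: One well per compound, no replicates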
EBI2 antag: EBI2 receptor antagonists, beta-arrestin recruitment, primary screen, cell-based, luminescence, 7a,25-OHC stimulation, uHTS; 7a,25-OHC stimulated; AID 651636, 2012; G-protein coupled receptor 183 (Homo sapiens), P32249; inhibition, % at 5 µM; 360,000 tested, 0.81% active; in the data active means inhibition above about 38%;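 further: enzyme fragment complementation signal reports receptor beta-arrestin coupling in cells; 0% = agonist plus DMSO wells and 100% = wells without agonist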
Starred values were filed as active, the others as inactive; · = no result given; ! = not confirmed by another sample. A selection: hits, their analogues and other compounds. The true share with any hit is near 2.8%.

SMILES | MC4R barr agon | HTR2A ag | MC4R antag cAMP | EBI2 antag
O=C(NCc1ccc(Cl)cc1)C1CC(O)CN1S(=O)(=O)c1ccc(Cl)cc1 (stereo not given) | 0 | -1 | 0 | -4
Cc1cccc(CN2C(=O)N/C(=C/c3ccc(C)s3)C2=O)c1 | 9.2* | 9 | -15 | 4
COc1cc(C(=O)N/N=C/c2ccc(OC(=O)c3ccccc3Cl)c(OC)c2)ccc1O | 11* | -3 | 6 | 4
O=C(NC(=S)Nc1ccc2oc(=O)ccc2c1)c1ccccc1F | 8.4* | -1 | 4 | 6
O=C(COC(=O)Cc1cccc(C(F)(F)F)c1)NC(=O)NC1CCCC1 | 8.3* | 1 | 4 | -6
O=[N+]([O-])c1c(Nc2ccc(O)cc2)cc(Cl)c2nonc12 | -7 | -11 | -43 | 94*
O=C(Nc1cccc(-c2cnc3ccccc3n2)c1)c1cccc(NC(=O)c2ccco2)c1 | 35* | 6 | -1 | -15
NC(=O)COc1ccc(C(=O)/C=C2/C(=O)Nc3ccccc32)cc1 | -2 | -1 | -18 | 5
CN(C)S(=O)(=O)Oc1ccsc1C(=O)Nc1ccc(Cl)c(Cl)c1 | 0 | 6 | 17 | 16
O=C(NCc1ccc(-c2nc3ccccc3s2)cc1)c1ccco1 | -1 | -6 | 0 | -4
O=C(Oc1ccc[nH]c1=O)c1ccccc1 | -2 | 2 | 1 | -2
O=C(c1cccc(C(F)(F)F)c1)N1CCN(S(=O)(=O)c2ccc(Cl)s2)CC1 | -3 | -3 | 8 | 4
COCCn1c(=NC(=O)CSCC(=O)N2CCOCC2)sc2cc(C)ccc21 | -2 | 0 | 0 | 1
Cc1ccc(NC(=O)c2sc3ncn(CC(=O)N4CCN(c5ccccn5)CC4)c(=O)c3c2C)cc1 | -1 | 1 | -1 | 0
CC1(C(=O)NS(=O)(=O)c2cccc(Cl)c2)CCN1C(=O)C/C=C/c1ccccc1 (stereo not given) | 1 | -2 | 11 | -9
Cc1cccc(OCCC(=O)Nc2ccc(F)c(Cl)c2)c1 | 8.9* | -2 | -1 | -1
Cc1ccccc1CNC(=O)C1CCCN(c2nnc(C)c3c(C)n(-c4ccccc4)nc23)C1 (stereo not given) | 6 | -1 | 9 | 9
Cn1cc(C2=C(c3ccc(Cl)cc3Cl)C(=O)NC2=O)c2ccccc21 | 2 | -3 | 12 | 49*
CCOc1ccc(CCN2C(=O)C(=O)N([C@@H](Cc3ccccc3)CN3CCC[C@H]3CN3C(=O)C(=O)NC[C@@H]3CC(C)C)C[C@@H]2Cc2ccc(O)cc2)cc1 | · | 1 | · | 6
O=C(CSc1nnc2c(n1)[nH]c1ccccc12)NCc1ccccc1F | 1 | 15* | 4 | 3
COc1ccc(-c2cc3ccccc3oc2=O)cc1NC(=S)NC(=O)c1ccc2c(c1)OCCO2 | 9.4* | -1 | -8 | -1
COc1ccc(Nc2nnc(-c3ccc(N4CCOCC4)c([N+](=O)[O-])c3)c3ccccc23)cc1 | -1 | 31* | -4 | 17
O=C(N/N=C\c1cc(Cl)ccc1O)c1ccc(S(=O)(=O)N2CCCCC2)cc1 | 1 | 0 | 1 | 49*
O=C(/C=C/c1ccc(F)cc1)NC(=S)N1CCN(Cc2ccccc2)CC1 | 0 | -4 | 12 | 35
CC1(C(=O)O)CCCN1C(=O)c1cccc2ccccc12 (stereo not given) | 0 | -7 | 19 | 5
SMILES | MC4R barr agon | HTR2A ag | MC4R antag cAMP | EBI2 antag
COc1ccc(C(=O)O/N=C/c2c(C(F)(F)F)nn(C)c2SCc2ccccc2Cl)cc1 | -3 | 2 | 3 | 50*
CCOc1ccc(S(=O)(=O)N2CCCCC2)cc1NC(=O)Cc1cccc(C(F)(F)F)c1 | -2 | -1 | 3 | 14
COc1ccc2[nH]c3c(=O)n(/N=C/[C@H]4C(C)C=C(C)CC4C)c(=O)[nH]c3c2c1 (stereo not given in full) | 8.3* | -5 | 20 | -8
C/C(=N\Nc1cc(-c2ccccc2)nc(-c2ccccc2)n1)c1ccc(O)c(C)c1 | -4 | 0 | 7 | 51*
COc1cccc(C(C(=O)NCc2ccccc2)N2CCN(c3cccc(C)c3C)CC2)c1OC (stereo not given) | · | 5 | · | 27
CCC[C@@H](CNC)NC[C@H](Cc1ccccc1)NCCCCc1ccccc1 | 0 | -2 | 4 | -9
CN1OC[C@@H]2CN(C(=O)C(C)(C)C)[C@H](c3ccc(-c4cccnc4)cc3)C[C@@H]21 | · | 5 | · | -9
CCOc1ccc(CCNC(=O)CCS(=O)(=O)c2ccc(Cl)cc2)cc1OCC | -1 | 1 | 8 | 2
Cc1cc(C)cc(NC(=O)Nc2ccc(-n3ccc(C(F)(F)F)n3)cc2)c1 | 8.8* | -6 | 14 | 13
CN1CCN(c2ccc(NC(=O)COc3ccccc3)cc2Cl)CC1 | 1 | -6 | -2 | 1
O=C(NC1CCCCCC1)C1CCCN(S(=O)(=O)c2cnc[nH]2)C1 (stereo not given) | 1 | 24* | -2 | -5
CCCC[C@@H]1CC2=C(C(=O)OC(C)(C)O2)[C@H](c2ccc(C(C)C)cc2)O1 | · | -1 | · | -20
Cc1ccc(Nc2ccc3nonc3c2[N+](=O)[O-])cc1 | 0 | 7 | 13 | -7
CCOC(=O)c1c(NC(=O)CSc2nc3ccc(OC)cc3[nH]2)sc2c1CC(C)(C)NC2(C)C | -1 | -8 | 3 | 1
CC(=O)Nc1cccc(NC(=O)CSc2ccc(C(F)(F)F)cc2[N+](=O)[O-])c1 | -1 | 1 | 3 | 12
COc1ccc(CCN2CC(C(=O)Nc3nccs3)CC2=O)cc1OC (stereo not given) | -1 | -2 | 7 | -7
O=C(OCc1cn([C@H]2CN(C(=O)c3cccs3)[C@@H](c3ccccc3)C[C@@H]2O)nn1)c1ccccc1 | 0 | -1 | 12 | -6
CNc1cncc(-c2cccnc2)n1 | -1 | 8 | -2 | -7
COC(=O)C[C@@H]1CC[C@H](NC(=O)c2ccc3c(c2)OCO3)[C@@H](CO)O1 | · | 0 | · | 3
O=C1c2cccc3c([N+](=O)[O-])ccc(c23)C(=O)N1c1ccc(Cl)cn1 | 1 | -4 | -19 | 44*
CCc1cc2c(=O)[nH]c(-c3ccccn3)nc2s1 | -2 | -7 | 6 | 50*
CCCCCCCCCC[n+]1cccc2c3ccccc3ccc21 | 49* | -5 | -17 | -2
COc1cc(N/N=C(\C)c2ccc(O)c(C)c2)nc(-c2ccccc2)n1 | 2 | 2 | 3 | 57*
COc1ccc(/C=N\NC(=O)c2ccc(-c3ccccc3)cc2)cc1COC(C)=O | 9.1* | 1 | 0 | 7
CC1=C(C(=O)OC2CCCCC2)C(c2ccccc2Br)NC(=O)N1 (stereo not given) | 8.2* | -2 | 8 | 1
CCOc1ncccc1C(=O)OCC(=O)c1ccc(C)c(C)c1 | 1 | 5 | 15 | -1
Cc1ccc(S(=O)(=O)NC(CC(=O)NC2CCCC2)c2ccco2)cc1 (stereo not given) | -2 | -4 | 6 | -2
CC(=O)Nc1ccc(NC(=O)CN(c2ccc(C34CC5CC(CC(C5)C3)C4)cc2)S(C)(=O)=O)cc1 | 11* | 3 | 10 | -9
